According to ChEMBL document CHEMBL1157144, “Novel 16-membered macrolides modified at C-12 and C-13 positions of midecamycin A1 and miokamycin. Part 1: Synthesis and evaluation of 12,13-carbamate and 12-arylalkylamino-13-hydroxy analogues” (2008):
≈ marks a conversion by molar mass, not a printed value.

What was measured:
Format in all cases: functional
[1] = system: Staphylococcus aureus; experiment: Antibacterial activity against ermC-inducible resistant Staphylococcus aureus after 20 hrs by agar dilution method
In short: (§1)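 Agar dilution MIC. The inoculum came from a seed culture in Sensitivity test broth. A 5 µl portion of a cell suspension of about 10^6 CFU/ml was inoculated onto Sensitivity disk agar supplemented with 5% horse blood. Plates were incubated at 37 °C for 20 h, then MIC was read.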

[2] = system: Staphylococcus aureus; experiment: Antibacterial activity against ermA-constitutive resistant Staphylococcus aureus after 20 hrs by agar dilution method; in short: as §1
[3] = system: Staphylococcus aureus; experiment: Antibacterial activity against susceptible Staphylococcus aureus after 20 hrs by agar dilution method; in short: as §1
[4] = system: Haemophilus influenzae; experiment: Antibacterial activity against standard Haemophilus influenzae after 20 hrs by agar dilution method
In short: (§2)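 MIC by agar dilution. Strains grown on blood agar plates for seed culture. About 5 µl of a suspension of roughly 10^6 CFU/ml spotted onto Sensitivity disk agar with 5% horse blood. Plates incubated at 37 °C for 20 h, then MIC read.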

[5] = system: Streptococcus pyogenes; experiment: Antibacterial activity against standard Streptococcus pyogenes after 20 hrs by agar dilution method; in short: as §2
[6] = system: Streptococcus pneumoniae; experiment: Antibacterial activity against ermB-constitutive resistant Streptococcus pneumoniae after 20 hrs by agar dilution method
In short: (§3)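 Agar dilution MIC. Streptococcal strains were pre-cultured on blood agar plates. A 5 µl portion of a cell suspension of about 10^6 CFU/ml was inoculated onto Sensitivity disk agar supplemented with 5% horse blood. Plates were incubated at 37 °C for 20 h, then MIC was read.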

[7] = system: Streptococcus pneumoniae; experiment: Antibacterial activity against mefE efflux-resistant Streptococcus pneumoniae after 20 hrs by agar dilution method; in short: as §3
[8] = system: Streptococcus pneumoniae; experiment: Antibacterial activity against susceptible Streptococcus pneumoniae after 20 hrs by agar dilution method; in short: as §2
[9] = system: Haemophilus influenzae; experiment: Antibacterial activity against susceptible Haemophilus influenzae after 20 hrs by agar dilution method; in short: as §2
[10] = system: Staphylococcus aureus; experiment: Antibacterial activity against standard Staphylococcus aureus after 20 hrs by agar dilution method; in short: as §1
[11] = system: Streptococcus pyogenes; experiment: Antibacterial activity against mefE efflux-resistant Streptococcus pyogenes after 20 hrs by agar dilution method; in short: as §3
[12] = system: Moraxella catarrhalis; experiment: Antibacterial activity against standard Moraxella catarrhalis after 20 hrs by agar dilution method; in short: as §2
[13] = system: Streptococcus pneumoniae; experiment: Antibacterial activity against ermB-inducible resistant Streptococcus pneumoniae after 20 hrs by agar dilution method; in short: as §3
[14] = system: Streptococcus pyogenes; experiment: Antibacterial activity against ermB-constitutive resistant Streptococcus pyogenes after 20 hrs by agar dilution method; in short: as §3
[15] = system: Staphylococcus aureus; experiment: Antibacterial activity against ermB-inducible resistant Staphylococcus aureus after 20 hrs by agar dilution method; in short: as §1

In the case of CCC(=O)O[C@@H]1CC(=O)O[C@H](C)C[C@H](O)[C@H](N(C)CCCCCCc2ccccc2)/C=C/[C@H](OC(C)=O)[C@H](C)C[C@H](CC=O)[C@H](O[C@@H]2O[C@H](C)[C@@H](O[C@H]3C[C@@](C)(O)[C@@H](OC(=O)CC)[C@H](C)O3)[C@H](N(C)C)[C@H]2O)[C@H]1OC, the MIC [1] is reported as 0.39 µg/mL (≈ 0.367 µM), the MIC [2] is reported as 100 µg/mL (≈ 94 µM) and the MIC [3] is reported as 0.39 µg/mL (≈ 0.367 µM). For the same compound, the MIC [4] was 6.25 µg/mL (≈ 5.88 µM), the MIC [5] was 0.2 µg/mL (≈ 0.188 µM) and the MIC [6] was 50 µg/mL (≈ 47 µM). The MIC [7] was 0.2 µg/mL (≈ 0.188 µM), the MIC [8] was 0.1 µg/mL (≈ 0.094 µM) and the MIC [9] was 25 µg/mL (≈ 23.5 µM). The MIC [10] was 0.39 µg/mL (≈ 0.367 µM), the MIC [11] was 0.2 µg/mL (≈ 0.188 µM) and the MIC [12] was 0.78 µg/mL (≈ 0.734 µM). The MIC [13] was 6.25 µg/mL (≈ 5.88 µM), the MIC [14] was 25 µg/mL (≈ 23.5 µM) and the MIC [15] was 0.2 µg/mL (≈ 0.188 µM).
CCC(=O)O[C@@H]1CC(=O)O[C@H](C)C[C@H](O)[C@H](N(C)Cc2ccccc2)/C=C/[C@H](OC(C)=O)[C@H](C)C[C@H](CC=O)[C@H](O[C@@H]2O[C@H](C)[C@@H](O[C@H]3C[C@@](C)(O)[C@@H](OC(=O)CC)[C@H](C)O3)[C@H](N(C)C)[C@H]2O)[C@H]1OC was tested, and the MIC [1] was 0.39 µg/mL (≈ 0.393 µM), the MIC [2] was > 100 µg/mL and the MIC [3] was 0.39 µg/mL (≈ 0.393 µM). For the same compound, the MIC [4] was 3.13 µg/mL (≈ 3.15 µM), the MIC [5] was 0.1 µg/mL (≈ 0.101 µM) and the MIC [6] was > 100 µg/mL. The MIC [7] was 0.1 µg/mL (≈ 0.101 µM), the MIC [8] was 0.1 µg/mL (≈ 0.101 µM) and the MIC [9] was 25 µg/mL (≈ 25.2 µM). For the same compound, the MIC [10] was 0.39 µg/mL (≈ 0.393 µM), the MIC [11] was 0.39 µg/mL (≈ 0.393 µM) and the MIC [12] was 0.39 µg/mL (≈ 0.393 µM). For the same compound, the MIC [13] was 100 µg/mL (≈ 101 µM), the MIC [14] was > 100 µg/mL and the MIC [15] was 0.2 µg/mL (≈ 0.201 µM).
With CCC(=O)O[C@@H]1CC(=O)O[C@H](C)C[C@H](O)[C@H](N(C)CCCc2ccnc3ccccc23)/C=C/[C@H](OC(C)=O)[C@H](C)C[C@H](CC=O)[C@H](O[C@@H]2O[C@H](C)[C@@H](O[C@H]3C[C@@](C)(O)[C@@H](OC(=O)CC)[C@H](C)O3)[C@H](N(C)C)[C@H]2O)[C@H]1OC the MIC [1] was 0.2 µg/mL (≈ 0.187 µM), the MIC [2] was > 100 µg/mL and the MIC [3] was 0.1 µg/mL (≈ 0.0933 µM). For the same compound, the MIC [4] was 1.56 µg/mL (≈ 1.45 µM), the MIC [5] was 0.05 µg/mL (≈ 0.0466 µM) and the MIC [6] was 50 µg/mL (≈ 46.6 µM). For the same compound, the MIC [7] was 0.025 µg/mL (≈ 0.0233 µM), the MIC [8] was 0.013 µg/mL (≈ 0.0121 µM) and the MIC [9] was 12.5 µg/mL (≈ 11.7 µM). It also gave an MIC [10] of 0.1 µg/mL (≈ 0.0933 µM), an MIC [11] of 0.1 µg/mL (≈ 0.0933 µM) and an MIC [12] of 0.39 µg/mL (≈ 0.364 µM). For the same compound, the MIC [13] was 0.78 µg/mL (≈ 0.727 µM), the MIC [14] was > 100 µg/mL and the MIC [15] was 0.1 µg/mL (≈ 0.0933 µM).
In the case of CCC(=O)O[C@@H]1CC(=O)O[C@H](C)C[C@H](O)[C@H](N(C)CCCc2ccccc2)/C=C/[C@H](OC(C)=O)[C@H](C)C[C@H](CC=O)[C@H](O[C@@H]2O[C@H](C)[C@@H](O)[C@H](N(C)C)[C@H]2O)[C@H]1OC, the MIC [1] is reported as 1.56 µg/mL (≈ 1.9 µM), the MIC [2] is reported as > 100 µg/mL and the MIC [3] is reported as 0.78 µg/mL (≈ 0.95 µM). The MIC [4] was 0.39 µg/mL (≈ 0.475 µM), the MIC [5] was 0.39 µg/mL (≈ 0.475 µM) and the MIC [6] was > 100 µg/mL. It also gave an MIC [7] of 0.39 µg/mL (≈ 0.475 µM), an MIC [8] of 0.2 µg/mL (≈ 0.244 µM) and an MIC [9] of 3.13 µg/mL (≈ 3.81 µM). The MIC [10] was 0.39 µg/mL (≈ 0.475 µM), the MIC [11] was 0.78 µg/mL (≈ 0.95 µM) and the MIC [12] was 0.025 µg/mL (≈ 0.0305 µM). The MIC [13] was > 100 µg/mL, the MIC [14] was > 100 µg/mL and the MIC [15] was 1.56 µg/mL (≈ 1.9 µM).
With CCC(=O)O[C@@H]1CC(=O)O[C@H](C)C/C=C/C=C/[C@H](OC(C)=O)[C@H](C)C[C@H](CC=O)[C@H](O[C@@H]2O[C@H](C)[C@@H](O[C@H]3C[C@@](C)(OC(C)=O)[C@@H](OC(=O)CC)[C@H](C)O3)[C@H](N(C)C)[C@H]2O)[C@H]1OC [MIOCAMYCIN] the MIC [1] was 0.78 µg/mL (≈ 0.869 µM), the MIC [2] was > 100 µg/mL and the MIC [3] was 0.78 µg/mL (≈ 0.869 µM). For the same compound, the MIC [4] was 3.13 µg/mL (≈ 3.49 µM), the MIC [5] was 0.1 µg/mL (≈ 0.111 µM) and the MIC [6] was > 100 µg/mL. It also gave an MIC [7] of 0.2 µg/mL (≈ 0.223 µM), an MIC [8] of 0.1 µg/mL (≈ 0.111 µM) and an MIC [9] of 25 µg/mL (≈ 27.8 µM). The MIC [10] was 0.2 µg/mL (≈ 0.223 µM), the MIC [11] was 0.2 µg/mL (≈ 0.223 µM) and the MIC [12] was 0.78 µg/mL (≈ 0.869 µM). For the same compound, the MIC [13] was 6.25 µg/mL (≈ 6.96 µM), the MIC [14] was > 100 µg/mL and the MIC [15] was 1.56 µg/mL (≈ 1.74 µM).
For CCC(=O)O[C@@H]1CC(=O)O[C@H](C)C[C@H](O)[C@H](N(C)C)/C=C/[C@H](OC(C)=O)[C@H](C)C[C@H](CC=O)[C@H](O[C@@H]2O[C@H](C)[C@@H](O[C@H]3C[C@@](C)(O)[C@@H](OC(=O)CC)[C@H](C)O3)[C@H](N(C)C)[C@H]2O)[C@H]1OC, the MIC [1] was 0.78 µg/mL (≈ 0.851 µM), the MIC [2] was > 100 µg/mL and the MIC [3] was 0.78 µg/mL (≈ 0.851 µM). For the same compound, the MIC [4] was 1.56 µg/mL (≈ 1.7 µM), the MIC [5] was 0.2 µg/mL (≈ 0.218 µM) and the MIC [6] was > 100 µg/mL. The MIC [7] was 0.2 µg/mL (≈ 0.218 µM), the MIC [8] was 0.2 µg/mL (≈ 0.218 µM) and the MIC [9] was 25 µg/mL (≈ 27.3 µM). It also gave an MIC [10] of 0.78 µg/mL (≈ 0.851 µM), an MIC [11] of 0.39 µg/mL (≈ 0.425 µM) and an MIC [12] of 1.56 µg/mL (≈ 1.7 µM). The MIC [13] was > 100 µg/mL, the MIC [14] was > 100 µg/mL and the MIC [15] was 1.56 µg/mL (≈ 1.7 µM).
For CCC(=O)O[C@@H]1CC(=O)O[C@H](C)C[C@H](O)[C@H](N(C)CCCc2cccc3ccccc23)/C=C/[C@H](OC(C)=O)[C@H](C)C[C@H](CC=O)[C@H](O[C@@H]2O[C@H](C)[C@@H](O[C@H]3C[C@@](C)(O)[C@@H](OC(=O)CC)[C@H](C)O3)[C@H](N(C)C)[C@H]2O)[C@H]1OC, the MIC [1] was 0.78 µg/mL (≈ 0.728 µM), the MIC [2] was > 100 µg/mL and the MIC [3] was 0.39 µg/mL (≈ 0.364 µM). It also gave an MIC [4] of 6.25 µg/mL (≈ 5.83 µM), an MIC [5] of 0.1 µg/mL (≈ 0.0933 µM) and an MIC [6] of 50 µg/mL (≈ 46.7 µM). The MIC [7] was 0.1 µg/mL (≈ 0.0933 µM), the MIC [8] was 0.1 µg/mL (≈ 0.0933 µM) and the MIC [9] was 25 µg/mL (≈ 23.3 µM). The MIC [10] was 0.39 µg/mL (≈ 0.364 µM), the MIC [11] was 0.2 µg/mL (≈ 0.187 µM) and the MIC [12] was 0.78 µg/mL (≈ 0.728 µM). The MIC [13] was 6.25 µg/mL (≈ 5.83 µM), the MIC [14] was 50 µg/mL (≈ 46.7 µM) and the MIC [15] was 3.13 µg/mL (≈ 2.92 µM).
In the case of CCC(=O)O[C@@H]1CC(=O)O[C@H](C)C[C@H](O)[C@H](N(C)CCCc2cnc3ccccc3c2)/C=C/[C@H](OC(C)=O)[C@H](C)C[C@H](CC=O)[C@H](O[C@@H]2O[C@H](C)[C@@H](O)[C@H](N(C)C)[C@H]2O)[C@H]1OC, the MIC [1] is reported as 1.56 µg/mL (≈ 1.79 µM), the MIC [2] is reported as > 100 µg/mL and the MIC [3] is reported as 1.56 µg/mL (≈ 1.79 µM). For the same compound, the MIC [4] was 1.56 µg/mL (≈ 1.79 µM), the MIC [5] was 0.78 µg/mL (≈ 0.894 µM) and the MIC [6] was > 100 µg/mL. For the same compound, the MIC [7] was 0.39 µg/mL (≈ 0.447 µM), the MIC [8] was 0.2 µg/mL (≈ 0.229 µM) and the MIC [9] was 6.25 µg/mL (≈ 7.17 µM). The MIC [10] was 1.56 µg/mL (≈ 1.79 µM), the MIC [11] was 3.13 µg/mL (≈ 3.59 µM) and the MIC [12] was 0.2 µg/mL (≈ 0.229 µM). The MIC [13] was > 100 µg/mL, the MIC [14] was > 100 µg/mL and the MIC [15] was 1.56 µg/mL (≈ 1.79 µM).
